Tests used:
NCI-H2228 = assay: Antiproliferative activity against human NCI-H2228 cells assessed as inhibition of cell proliferation measured by CCK8 assay; type: functional, cell-based
Outline: (§1)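 Cell proliferation inhibition; IC50 given as mean ± SD of three independent experiments.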

BaF3 = assay: Antiproliferative activity against mouse BaF3 cells overexpressing ALK assessed as inhibition of cell proliferation measured by CCK8 assay; type: functional, cell-based; outline: as §1

Structure (SMILES) | IC50 (NCI-H2228) | IC50 (BaF3)
Cc1cc(Nc2ncc(Cl)c(Nc3ccccc3S(=O)(=O)C(C)C)n2)c(OC(C)C)cc1C1CCNCC1 [CERITINIB] | 22.1 nM | 7.11 nM
CC[S+]([O-])c1cc(F)ccc1Nc1nc(Nc2ccc(N(C)C3CCN(C)CC3)cc2OC)ncc1Cl (centres undefined) | 1440 nM | 82 nM
